# Screening results (PubChem)
# Granule exo inh: LAMP-1 surface exposure blockers, TALL-104 cells – cell-based, flow cytometry, MLPCN library, primary screen | TALL-104 LAMP-1 surface exposure; cells stimulated with thapsigargin and PMA | inhibition, % at 10 µM | 360,000 compounds, 0.66% hits | AID 651702, 2012;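 active = inhibition above about 55%, limit read from the data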
# Myeloid diff 2: induction of myeloid progenitor differentiation, primary screen, cell-based, flow cytometry, MLPCN library. calls only at 10 µM. ER-HoxA9 myeloid progenitors, lysozyme-GFP differentiation. 360,000 compounds, 1% hits;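 active = normalized GFP-positive differentiation at or above the plate's own cutoff, the solvent-only control mean plus 3 SD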;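 note: cells exposed to compound for four days before flow analysis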
# CSN inh: inhibitors of CSN-mediated cullin deneddylation, primary screen, biochemical, fluorescence polarization, uHTS; 360,000 compounds, 0.38% hits; COP9 signalosome complex subunit 5 (Homo sapiens), Q92905; inhibition, % at 12.5 µM; AID 651999, 2013; Purified CSN, SCF-Nedd8-OG deneddylation;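 active = pattern-corrected inhibition above about 35%, with an unprinted fluorescence ratio check between 0.5 and 1.5, limit read from the data, passing the limit was not always enough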;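 note: 0% = enzyme with substrate and 100% = substrate without enzyme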
# Target sequence (Q92905 whole entry, looked up, one chain of several): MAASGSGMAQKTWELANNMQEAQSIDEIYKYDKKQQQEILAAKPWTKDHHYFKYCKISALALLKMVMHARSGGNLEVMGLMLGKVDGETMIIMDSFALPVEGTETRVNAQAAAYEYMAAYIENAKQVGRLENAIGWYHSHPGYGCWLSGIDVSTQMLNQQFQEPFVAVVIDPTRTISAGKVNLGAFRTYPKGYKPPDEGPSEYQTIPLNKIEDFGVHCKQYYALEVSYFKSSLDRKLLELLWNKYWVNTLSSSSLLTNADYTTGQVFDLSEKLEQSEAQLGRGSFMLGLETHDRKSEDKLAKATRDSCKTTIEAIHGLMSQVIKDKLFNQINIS
#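 Assay system: purified human Csn5 enzyme expressed in HEK293T cells; measure: % inhibition; also added: SCFSkp2-Nedd8OG substrate at 10 nM final; technique: fluorescence polarization; times: reaction 90 min, room temperature; medium: Tris buffer pH 7.5, NaCl, DTT, Tween-20, trehalose, ovalbumin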
# HNF4A DNA FP: change in binding of human HNF4A to DNA, primary screen, biochemical, fluorescence polarization, FITC-DNA; Hepatocyte nuclear factor 4-alpha (Homo sapiens), P41235; 1 h; activity change, % at 10 µM; 360,000 compounds, 0.3% hits; in the data active = activity change above about 30%, passing the limit was not always enough
# Myeloid diff: inducers of myeloid progenitor differentiation, confirmation, cell-based, GFP/Mac1 flow cytometry, cherry pick 01; 2,300 compounds, 2% hits; calls only; ER-HoxA9 myeloid progenitors, GFP/Mac1 double-positive flow; shares compounds with Myeloid diff 2;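 active = share of green or green-and-red cells above 9 and 9% in run 1 or 4 and 3% in run 2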
# GFP autofluor: compound fluorescence in myeloid differentiation counter-screen | shares compounds with Myeloid diff 2 | ER-HoxA9 myeloid progenitors, no estrogen, GFP autofluorescence flow cytometry; vehicle wells 0%, positive control 100% | fluorescence response, % (concentration not given with the values) | 2,300 compounds, 7.4% hits | AID 651707;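 active = over 5% cells positive for green fluorescent reporter, or over 2% positive for both it and APC stain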;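 note: range taken on the double positive population between DMSO and positive control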
# Starred values were filed as active, the others as inactive; i = inactive; x = no result shown; + = active, no number. Compounds with a hit are over-represented: about 2.2% of the library has one in this group of screens.
SMILES,Granule exo inh,Myeloid diff 2,CSN inh,HNF4A DNA FP,Myeloid diff,GFP autofluor
COC(=O)c1cccc(C(=O)Nc2ccc(F)cc2)n1,4,i,0,-2,i,0
O=C(CCN1CCN(c2ccccc2)CC1)Nc1ccccc1F,0,i,-2,3,i,0
CCNCCNC(=O)c1c(O)c2cccc3c2n(c1=O)CCC3,13,i,-8,1,i,0
Cc1nc2ccc(C(=O)N3CCN(C(=O)c4ccco4)CC3)cn2c1N(C)C(=O)CCc1ccccc1,5,i,-4,1,x,x
CC(=O)c1c(Cl)nc2cccc3c2c1-c1ccccc1C3=O,12,i,-7,-16,i,0
CCc1ccc(-c2nc(SCC(=O)N3CCOCC3)n[nH]2)cc1,-2,+,3,5,i,14*
O=C(CC1SCCNC1=O)Nc1cccc(C(F)(F)F)c1 (centres undefined),1,+,-1,-3,i,0
CC(/C=N/NC(=O)c1cccnc1)=C\c1ccco1,-5,i,3,-2,i,0
CC(C)(C)OC(=O)N(CCc1ccccc1)Cc1cccc(OCc2cccc(NC(=O)C3CC3)c2)c1,-1,i,-4,-4,x,x
CCCCSc1nnc(CCCCCNC(=O)OC(C)(C)C)o1,-1,+,6,-1,i,1
CCOC(=O)c1ccc(N2C(=O)CC(N(C)CCc3ccc(OC)c(OC)c3)C2=O)cc1 (centres undefined),2,i,-6,2,i,0
CS(=O)(=O)N(CC(=O)N1CCCCCC1)c1cc(Cl)ccc1Cl,-6,i,-1,-1,x,x
COc1cc(OC)c2c(-c3cccc(-c4ccc(O)cc4)c3)cc(=O)oc2c1,2,+,-5,-4,i,5
NC(Cc1ccc(Cl)cc1)c1csc(NC(=O)NCCc2ccccc2)n1 (centres undefined),5,i,4,-1,x,x
Cc1ccc2[nH]c(CCN(C)C)c(CN3CCOCC3)c2c1,-12,i,-4,-3,i,0
CCC(=O)Nc1ccc(/C(C)=N\NS(=O)(=O)c2ccc(C)cc2)cc1,-2,+,2,3,i,0
COc1ccc(C(C)(O)c2nc(-c3ccc(F)cc3OC)cs2)cc1 (centres undefined),1,i,-3,-5,i,0
CCCCN(C)C(=O)c1ccc2c(c1)S(=O)(=O)c1ccccc1C2=O,-30,i,-5,5,x,x
CCOc1ccc(CN(CC)C(=O)Cc2c[nH]c3ccccc23)cc1OC,6,i,-5,-1,x,x
COc1cccc(C(=O)Nc2ccc(NC(C)=O)cn2)c1,-2,i,-8,3,i,0
CCSc1nc2cc(OC)c(OC)cc2c(=O)n1CCc1ccccc1,-1,i,0,2,x,x
COc1ccccc1C(=O)N1[C@@H](C(C)C)COc2cc(Br)ccc2S1(=O)=O,2,i,0,2,x,x
CCOC(=O)C1CCN(CCC(=O)Nc2ccccc2Cl)CC1,9,i,0,5,i,0
CC(=O)Nc1ccc(NC(=O)CSc2nccn2Cc2ccccc2)cc1,0,+,2,2,i,0
O=C(Nc1ccccc1N1CCOCC1)c1ccc([N+](=O)[O-])o1,0,i,-3,3,i,0
SMILES,Granule exo inh,Myeloid diff 2,CSN inh,HNF4A DNA FP,Myeloid diff,GFP autofluor
CN1CCC(N2CCN(C3CN(C4CCCCC4)S(=O)(=O)C3)CC2)CC1 (centres undefined),-5,i,-2,1,x,x
CCCCn1nc(NC(=O)COC)c2cc3cc(OC)ccc3nc21,-9,i,-2,5,i,0
COc1cccc(/C=c2\s/c(=C/C(=O)c3ccc(C)cc3)[nH]c2=O)c1OC,6,i,9,2,x,x
CCN(CC)c1ccc(/C=C2\CCC(/C=C(\C#N)C(=O)Nc3ccccc3F)=C2N2CCOCC2)cc1,0,i,16,18,i,5.5*
O=[N+]([O-])c1ccccc1SN(Cc1ccccc1)c1ccccn1,-1,i,5,-1,i,0
CCCCCCCCC1=NCCc2c1[nH]c1ccccc21,33,i,8,10,i,0
Cc1ccc2cc(C#N)c(SCC(=O)NCC3CCCO3)nc2c1 (centres undefined),-1,i,2,2,i,0
CCOC(=O)c1c(NC(=O)c2nn(CC)cc2Br)c(C#N)cn1-c1ccccc1,-2,+,1,-1,+,0
Nc1nccc(NCCSCc2ccccc2)n1,-1,+,13,3,i,0
CC(=O)c1ccc(NC(=S)N2c3ccccc3CC2C)cc1 (centres undefined),-2,i,-2,-4,x,x
O=C(NCCCN1CCOCC1)c1ccccc1N1C(=O)[C@@H]2Cc3c([nH]c4ccccc34)C(c3cccc(Cl)c3)N2C1=O (some centres undefined),8,i,0,3,x,x
COc1ccc(S(=O)(=O)N(C)C[C@@H]2Oc3c(NS(=O)(=O)c4cn(C)cn4)cccc3C(=O)N([C@@H](C)CO)C[C@@H]2C)cc1,1,i,6,2,x,x
N/C(Cc1cccc2ccccc12)=N\OC(=O)COc1ccccc1,-5,i,-1,7,i,0
COc1cc2nc(CN(C)Cc3nc4ccccc4c(=O)[nH]3)[nH]c(=O)c2cc1OC,-3,i,3,6,i,0
O=C(Nc1ccccc1)Nc1nc(-c2ccccc2)cs1,-5,i,-1,4,x,x
COc1nc(-c2ccccc2)nc(C)c1CC(=O)O,1,i,-6,-3,i,0
COc1ccc(F)cc1-c1cc(NC(C)=O)c2ncc(-c3cc(OC)c(OC)c(OC)c3)n2c1,-7,+,5,2,i,0
Cc1ccc(-c2nc(SCC(=O)NCC3CCCO3)c(-c3ccc(C)cc3)[nH]2)cc1 (centres undefined),-2,i,-3,0,i,0
CCn1ccc(C(=O)N2CCN(c3ncccn3)CC2)n1,0,i,2,-2,x,x
Cc1ccc(NC(=O)c2ccc(=O)[nH]c2)cc1S(=O)(=O)N1CCCCC1,4,i,-1,0,i,0
O=C(c1ccc(F)c(F)c1)N1CCCc2ccccc21,-10,i,-3,-2,x,x
O=C(CCCN1C(=O)/C(=C\c2cccs2)SC1=S)Nc1cccc(C(=O)O)c1,-4,i,-2,-3,x,x
O=C(CCCOc1ccc(Cl)cc1)NC1CCCCC1,-1,i,-4,-1,x,x
